Laboratory results reported in ChEMBL document CHEMBL4145560, “Conformationally Constrained Cinnolinone Nucleoside Analogues as Siderophore Biosynthesis Inhibitors for Tuberculosis” (ACS Med Chem Lett, 2018).
Activity calls are given as the source filed them. No cut-off for these calls is given here.

Experiments:
[1] = Volume of distribution at steady state in Sprague-Dawley rat at 2.5 mg/kg, iv administered as single dose via bolus injection by LC-MS/MS method; type: ADME, organism-based; conditions: in vivo, read-out: Vdss
In short: (§1)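 Female Sprague–Dawley rats (n = 3), single i.v. dose 2.5 mg/kg. Plasma concentrations at several time points by LC–MS/MS. AUC taken over 0–8 h. Clearance, volume of distribution and half-life derived from the i.v. curve, with elimination monoexponential. Reported as mean ± SD.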

[2] = system: Mycobacterium tuberculosis; assay: Antimycobacterial activity against Mycobacterium tuberculosis H37Rv in glycerol alanine salts medium without ferric ammonium citrate at pH 6.6 after 10 to 14 days in presence of 12.5 uM salicylate by broth microdilution method; type: functional
In short: (§2)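 MIC against M. tuberculosis in iron-deficient GAST medium supplemented with salicylate at 0, 0.2, 0.78, 3.1 or 12.5 μM. Salicylate was added to the growth medium to test antagonism of whole-cell activity.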

[3] = molecular target: T1, Salicyl-AMP ligase / salicyl-S-ArCP synthetase (Mycobacterium tuberculosis) (UniProt P71716); assay: Inhibition of salicylate ligase MbtA in Mycobacterium tuberculosis H37Rv in iron-free GAST medium assessed as reduction in water-soluble carboxymycobactin production at pH 7.4 at 5 times MIC after 27 to 70 hrs by LC-MS/MS method relative to control
T1 sequence (whole entry): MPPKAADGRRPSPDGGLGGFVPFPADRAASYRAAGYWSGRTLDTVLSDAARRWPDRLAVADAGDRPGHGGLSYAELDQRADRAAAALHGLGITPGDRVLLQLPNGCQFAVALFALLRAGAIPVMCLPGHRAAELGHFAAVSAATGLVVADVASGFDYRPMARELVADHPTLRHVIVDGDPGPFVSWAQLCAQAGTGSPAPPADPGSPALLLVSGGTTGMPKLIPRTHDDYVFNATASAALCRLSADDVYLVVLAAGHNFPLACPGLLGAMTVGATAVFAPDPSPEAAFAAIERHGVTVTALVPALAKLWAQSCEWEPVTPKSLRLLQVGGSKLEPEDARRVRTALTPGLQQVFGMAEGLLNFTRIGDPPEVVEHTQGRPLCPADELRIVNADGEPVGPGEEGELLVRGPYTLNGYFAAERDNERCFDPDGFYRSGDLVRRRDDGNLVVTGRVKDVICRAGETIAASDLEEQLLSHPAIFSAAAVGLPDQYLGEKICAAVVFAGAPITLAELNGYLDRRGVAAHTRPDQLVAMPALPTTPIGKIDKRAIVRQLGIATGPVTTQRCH
In short: (§3)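 M. tuberculosis grown in iron-deficient GAST medium from an initial OD650 of 0.2, with or without inhibitor at 5 × MIC, for 27 and 70 h. Mycobactin-T (cell-wall associated) and carboxymycobactin (secreted plus cell-wall associated) quantified by LC–MS/MS in MRM mode against synthetic standards. Values normalized to cell density.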

[4] = molecular target: T2, Salicyl-AMP ligase / salicyl-S-ArCP synthetase (Mycobacterium tuberculosis, UniProt P71716); assay: Inhibition of Mycobacterium tuberculosis recombinant salicylate ligase MbtA expressed in Escherichia coli using salicylic acid as substrate after 20 mins by [32P]PPi-ATP exchange based scintillation counting analysis; conditions: read-out: Ki(app)
T2 sequence (P71716 whole entry): T1 sequence (whole entry)
In short: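 Recombinant MbtA (7 nM) in a [32P]PPi-ATP exchange assay under initial-velocity conditions at pH 8.0. Substrates were 10 mM ATP, 250 μM salicylic acid and 1 mM PPi. Concentration–response data were fitted to the Morrison tight-binding equation to give apparent Ki.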

[5] = AUC (0 to 8 hrs) in Sprague-Dawley rat at 2.5 mg/kg, iv administered as single dose via bolus injection by LC-MS/MS method; type: ADME, organism-based; set-up: time < 8 hr, dose 2.5 mg/kg, route intravenous; conditions: in vivo; in short: as §1
[6] = Clearance in Sprague-Dawley rat at 2.5 mg/kg, iv administered as single dose via bolus injection by LC-MS/MS method; type: ADME, organism-based; conditions: in vivo; in short: as §1
[7] = molecular target: T1, Salicyl-AMP ligase / salicyl-S-ArCP synthetase (Mycobacterium tuberculosis); assay: Inhibition of salicylate ligase MbtA in Mycobacterium tuberculosis H37Rv in iron-free GAST medium assessed as reduction in cell-wall associated lipophilic mycobactin-T production at pH 7.4 at 5 times MIC after 27 hrs by LC-MS/MS method relative to control; in short: as §3
[8] = molecular target: T1, Salicyl-AMP ligase / salicyl-S-ArCP synthetase (Mycobacterium tuberculosis); assay: Inhibition of salicylate ligase MbtA in Mycobacterium tuberculosis H37Rv in iron-free GAST medium assessed as reduction in cell-wall associated lipophilic mycobactin-T production at pH 7.4 at 5 times MIC after 70 hrs by LC-MS/MS method relative to control; in short: as §3
[9] = system: Mycobacterium tuberculosis; assay: Antimycobacterial activity against Mycobacterium tuberculosis H37Rv in glycerol alanine salts medium without ferric ammonium citrate at pH 6.6 after 10 to 14 days by broth microdilution method; type: functional
In short: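 M. tuberculosis H37Rv grown in glycerol-alanine-salts medium at pH 6.6, with no ferric ammonium citrate or other added iron. MIC taken as the concentration inhibiting 99% of growth.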

[10] = Cytotoxicity against African green monkey Vero cells assessed as reduction in cell viability; type: cell-based; conditions: chlorocebus sabaeus
In short: (§4)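 Viability of mammalian Vero and HepG2 cell lines tested up to a highest concentration of 200 μM.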

[11] = Oral bioavailability in Sprague-Dawley rat at 25 mg/kg administered as single dose via gavage by LC-MS/MS method; type: ADME, organism-based; conditions: in vivo
In short: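 Oral bioavailability (F) in female Sprague–Dawley rats (n = 3), calculated by comparing AUC0–8h after a single 25 mg/kg p.o. dose with AUC0–8h after a 2.5 mg/kg i.v. dose. Plasma levels measured by LC–MS/MS.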

[12] = Elimination half life in Sprague-Dawley rat at 2.5 mg/kg, iv administered as single dose via bolus injection by LC-MS/MS method; type: ADME, organism-based; conditions: in vivo, read-out: beta t1/2; in short: as §1
[13] = Cytotoxicity against human HepG2 cells assessed as reduction in cell viability; type: cell-based; in short: as §4
[14] = system: Mycobacterium tuberculosis; assay: Antimycobacterial activity against Mycobacterium tuberculosis H37Rv in glycerol alanine salts medium without ferric ammonium citrate at pH 6.6 after 10 to 14 days in presence of 0.2 to 3.1 uM salicylate by broth microdilution method; type: functional, organism-based; in short: as §2
[15] = AUC (0 to 8 hrs) in Sprague-Dawley rat at 25 mg/kg, po administered as single dose via gavage by LC-MS/MS method; type: ADME, organism-based; set-up: time < 8 hr, dose 25 mg/kg, route oral; conditions: in vivo
In short: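 Female Sprague–Dawley rats (n = 3), single oral dose 25 mg/kg. Plasma levels at time points measured by LC–MS/MS. AUC over 0–8 h, reported as mean ± SD.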

[16] = system: Mycobacterium tuberculosis; assay: Antimycobacterial activity against wild type Mycobacterium tuberculosis in iron-free GAST medium at 0.04 to 10 uM after 8 days by two fold serial dilution method; type: functional, organism-based

| SMILES | Vd [1] [L/kg] | MIC [2] [µM] | fold change (FC) [3] | Ki [4] [µM] | AUC(0-t) at 8 h [5] [ng·h/mL] | clearance [6] [mL/min/kg] | fold change (FC) [7] | fold change (FC) [8] | MIC99 [9] [µM] | CC50 [10] [µM] | bioavailability [11] [%] | half-life [12] [min] | CC50 [13] [µM] | Activity [14] | AUC(0-t) at 8 h [15] [ng·h/mL] | Activity [16] |
| --- | --- | --- | --- | --- | --- | --- | --- | --- | --- | --- | --- | --- | --- | --- | --- | --- |
| CCN(CC)CC.Nc1ncnc2c1ncn2[C@@H]1O[C@H](CNS(=O)(=O)c2n[nH]c3cc(F)ccc3c2=O)[C@@H](O)[C@H]1O | 0.57 | ≥ 50 | 1.5 | 0.0116 | 4630 | 8.9 | > 2 | 5 | 2.3 | > 200 | 2.1 | 40 | > 200 | inactive | 967 | – |
| Nc1ncnc2c1ncn2[C@@H]1O[C@H](CNS(=O)(=O)c2noc3ccccc3c2=O)[C@@H](O)[C@H]1O | – | – | – | > 50 | – | – | – | – | > 50 | > 200 | – | – | > 200 | – | – | – |
| Nc1ncnc2c1ncn2[C@@H]1O[C@H](CNS(=O)(=O)c2n[nH]c3ccc(F)cc3c2=O)[C@@H](O)[C@H]1O | – | ≥ 50 | – | 0.0209 | – | – | – | – | 4.7 | > 200 | – | – | > 200 | inactive | – | – |
| Nc1ncnc2c1ncn2[C@@H]1O[C@H](CNS(=O)(=O)c2c[nH]c3ccccc3c2=O)[C@@H](O)[C@H]1O | – | – | – | 0.12 | – | – | – | – | > 50 | > 200 | – | – | > 200 | – | – | – |
| Nc1ncnc2c1ncn2[C@@H]1O[C@H](CNS(=O)(=O)c2n[nH]c3ccccc3c2=O)[C@@H](O)[C@H]1O | – | ≥ 50 | – | 0.0144 | – | – | – | – | 4.7 | > 200 | – | – | > 200 | inactive | – | – |
| Nc1ncnc2c1ncn2[C@@H]1O[C@H](COS(=O)(=O)NC(=O)c2ccccc2O)[C@@H](O)[C@H]1O | 0.079 | ≥ 50 | – | – | 8650 | 4.9 | – | – | – | – | < 1 | 11 | – | – | 1100 | Active |
| Nc1ncnc2c1ncn2[C@@H]1O[C@H](CNS(=O)(=O)c2n[nH]c3cc(F)c(F)cc3c2=O)[C@@H](O)[C@H]1O | – | ≥ 50 | – | 0.014 | – | – | – | – | 3.1 | > 200 | – | – | > 200 | inactive | – | – |
